From ChEMBL document CHEMBL4118271, “Synthesis and antitumor activity of novel 6,7,8-trimethoxy N-aryl-substituted-4-aminoquinazoline derivatives” (Bioorg Med Chem Lett, 2018)
Activity calls are given as the source filed them. The rule behind the calls is not given here.

Experiments:
SGC-7901 [1] = experiment: Anticancer activity against human SGC7901 cells after 72 hrs by MTT assay; assay type: functional, cell-based; conditions: SGC-7901, 72 h
SGC-7901 [2] = experiment: Induction of morphological changes in human SGC7901 cells assessed as induction of cell break at 1 and 10 uM after 24 to 72 hrs by inverted microscopic analysis; assay type: functional, cell-based
In short: (§1)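 SGC7901 cells were seeded and allowed 24 h to settle, then exposed to 0.1% (v/v) DMSO vehicle, to test agent at 1 or 10 μM, or to epirubicin at 1 or 10 μM. Exposure lasted 24, 48 and 72 h. Morphology (shrinkage, size, apoptotic bodies, breakdown) was then observed microscopically.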

SGC-7901 [3] = experiment: Anticancer activity against human SGC7901 cells at 1 to 10 uM after 72 hrs by MTT assay; assay type: functional, cell-based
In short: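 Growth inhibition of SGC7901 gastric cancer cells tested at single concentrations of 10 and 1 μM for 72 h, read out by MTT assay. Epirubicin served as the positive control at the same concentrations.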

SGC-7901 [4] = experiment: Induction of morphological changes in human SGC7901 cells at 1 uM after 24 hrs by inverted microscopic analysis; assay type: functional, cell-based; in short: as §1
SGC-7901 [5] = experiment: Induction of morphological changes in human SGC7901 cells assessed as induction of cell shrinking at 10 uM after 48 to 72 hrs by inverted microscopic analysis; assay type: functional, cell-based; in short: as §1
SGC-7901 [6] = experiment: Antiproliferative activity against human SGC7901 cells assessed as formation of apoptotic bodies at 10 uM after 48 to 72 hrs by inverted microscopic analysis; assay type: functional, cell-based; in short: as §1
[7] = biological target: Mitogen-activated protein kinase; ERK1/ERK2 (Homo sapiens) (UniProt P27361+P28482); experiment: Inhibition of EGF-induced ERK1/2 phosphorylation in human SGC7901 cells incubated for 30 mins post 10 min EGF stimulation by Western blot analysis; assay type: cell-based
Sequence of Mitogen-activated protein kinase; ERK1/ERK2 (Homo sapiens) (P27361 whole entry, looked up): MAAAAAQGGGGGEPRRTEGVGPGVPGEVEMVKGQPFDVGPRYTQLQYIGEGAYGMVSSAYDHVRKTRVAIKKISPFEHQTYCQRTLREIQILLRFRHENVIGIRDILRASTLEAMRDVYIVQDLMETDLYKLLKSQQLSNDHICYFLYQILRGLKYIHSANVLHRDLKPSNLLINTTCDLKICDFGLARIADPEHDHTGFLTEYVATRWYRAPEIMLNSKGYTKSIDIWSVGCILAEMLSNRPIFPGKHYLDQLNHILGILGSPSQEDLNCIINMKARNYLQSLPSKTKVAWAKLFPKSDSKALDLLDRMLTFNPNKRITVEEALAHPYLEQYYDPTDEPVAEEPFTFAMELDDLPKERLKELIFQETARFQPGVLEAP
Sequence of Mitogen-activated protein kinase; ERK1/ERK2 (Homo sapiens) (P28482 whole entry, looked up): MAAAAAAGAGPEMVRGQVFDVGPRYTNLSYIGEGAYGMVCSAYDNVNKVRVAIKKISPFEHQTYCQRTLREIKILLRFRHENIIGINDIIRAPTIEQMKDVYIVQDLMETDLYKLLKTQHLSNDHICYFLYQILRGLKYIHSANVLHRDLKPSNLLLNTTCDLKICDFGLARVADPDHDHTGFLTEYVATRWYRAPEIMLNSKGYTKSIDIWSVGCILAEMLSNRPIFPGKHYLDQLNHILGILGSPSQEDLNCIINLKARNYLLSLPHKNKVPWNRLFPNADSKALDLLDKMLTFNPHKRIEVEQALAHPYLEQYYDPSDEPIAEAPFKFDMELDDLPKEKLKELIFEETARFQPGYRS
In short: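 SGC7901 cells were grown in RPMI 1640 with 10% serum to 80% confluency and stimulated with 40 ng/ml EGF for 10 min. They were then treated for 30 min with 0.1% (v/v) DMSO or test agent at 1, 10, 20 or 40 μM. Lysates were run on SDS-PAGE and blotted for phospho-ERK1/2, with actin as loading control, ECL detection and densitometry. Three independent experiments were run.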

SGC-7901 [8] = experiment: Induction of morphological changes in human SGC7901 cells assessed as reduction in cell size at 10 uM after 48 to 72 hrs by inverted microscopic analysis; assay type: functional, cell-based; in short: as §1

SMILES	IC50 (SGC-7901 [1])	other results
COc1cc2c(Nc3cccc(Cl)c3F)ncnc2c(OC)c1OC	> 30 µM	
COc1cc2c(Nc3ccc(Br)c(Cl)c3F)ncnc2c(OC)c1OC	15 µM	
COc1cc2c(Nc3ccc(F)c(Cl)c3)ncnc2c(OC)c1OC	5.42 µM	
COc1cc2c(Nc3cc(C(F)(F)F)ccc3F)ncnc2c(OC)c1OC	10.3 µM	
COc1cc2c(Nc3ccc(F)c(Cl)c3F)ncnc2c(OC)c1OC	> 30 µM	
COc1cc2c(Nc3cccc(Br)c3F)ncnc2c(OC)c1OC	> 30 µM	
COc1cc2c(Nc3cc(Br)ccc3F)ncnc2c(OC)c1OC	18.4 µM	
COc1cc2c(Nc3cccc(F)c3F)ncnc2c(OC)c1OC	> 30 µM	
C#Cc1cccc(Nc2ncnc3c(OC)c(OC)c(OC)cc23)c1	5.82 µM	
COc1cc2c(Nc3cccc(I)c3)ncnc2c(OC)c1OC	8.64 µM	
COc1cccc2c1C(=O)c1c(O)c3c(c(O)c1C2=O)C[C@@](O)(C(=O)CO)C[C@@H]3O[C@H]1C[C@H](N)[C@@H](O)[C@H](C)O1 [EPIRUBICIN]	5.16 µM	Activity (SGC-7901 [2]): Active
COc1cc2c(Nc3cccc(C(F)(F)F)c3)ncnc2c(OC)c1OC	> 30 µM	
COc1cc2c(Nc3ccc(Br)c(F)c3)ncnc2c(OC)c1OC	> 30 µM	
COc1cc2c(Nc3ccc(B(O)O)cc3)ncnc2c(OC)c1OC	0.434 µM	Activity (SGC-7901 [3]): Active; Activity (SGC-7901 [4]): inactive; Activity (SGC-7901 [5]): Active; Activity (SGC-7901 [6]): Active; inhibition [7]: Dose-dependent effect; Activity (SGC-7901 [8]): Active
COc1cc2c(Nc3ccc(C(F)(F)F)cc3)ncnc2c(OC)c1OC	> 30 µM	
